Data as given in ChEMBL document CHEMBL5331127, “Discovery of ARD-2051 as a Potent and Orally Efficacious Proteolysis Targeting Chimera (PROTAC) Degrader of Androgen Receptor for the Treatment of Advanced Prostate Cancer” (J Med Chem, 2023).
Active and inactive are the calls of the source. No cut-off for these calls is given here.

Columns and labels:
[1] = target: Androgen receptor (Homo sapiens) (UniProt P10275); test: In vivo induction of androgen receptor degradation in human VCaP cells xenografted in CB17 SCID mouse assessed as reduction in AR protein level at 12.5 mg/kg, po measured after 6 hrs by […] analysis; design: scale not given: the % may be the effect or the level left
[2] = target: Androgen receptor (Homo sapiens) (UniProt P10275); test: In vivo induction of androgen receptor degradation in human VCaP cells xenografted in CB17 SCID mouse assessed as reduction in AR protein level at 12.5 mg/kg, po measured after 24 hrs by Western blotting analysis; design: scale not given: the % may be the effect or the level left
[3] = Drug concentration in CB17 SCID mouse tumor xenografted with human VCaP cells at 12.5 mg/kg, po measured after 24 hrs by LC-MS/MS analysis; assay type: ADME, organism-based, Neoplasm; conditions: read-out: Ct
In short: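 SCID mice bearing one VCaP tumour each given a single oral 12.5 mg/kg dose in 100% PEG200. Plasma and tumour tissue collected at 6 and 24 h, 3 mice per time point. Values are mean ± SD.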

[4] = Clearance in Sprague-Dawley rat at 1 mg/kg, iv measured upto 24 hrs by LC-MS/MS analysis; assay type: ADME, organism-based; conditions: in vivo
In short: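 Male Sprague Dawley rats received a single intravenous dose of 1 mg/kg, formulated in 10% PEG400 + 90% PBS adjusted to pH 8.0 with 0.5 N NaOH.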

Mus musculus = test: In vivo induction of androgen receptor degradation in human VCaP cells xenografted in CB17 SCID mouse assessed as reduction in TMPRSS2 mRNA level at 12.5 mg/kg, po measured after 6 to 24 hrs by qRT-PCR analysis; assay type: functional, organism-based; conditions: time 6-24 hrs
[5] = Downregulation of KLK3 gene expression in human VCaP cells at 1 nM incubated for 24 hrs by qRT-PCR analysis; assay type: functional
In short: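 VCaP cells (ATCC) grown in DMEM with Glutamax plus 10% FBS at 37 °C, 5% CO2. Cells treated 24 h; KLK3 mRNA measured by qRT-PCR, expression by comparative CT method, normalised to GAPDH (ΔCT) and then to vehicle control (ΔΔCT).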

[6] = AUC(0 to t) in Beagle dog at 1 mg/kg, iv measured upto 24 hrs by LC-MS/MS analysis; assay type: ADME, organism-based, Canis lupus familiaris; design: time < 24 hrs, dose 1 mg/kg, route iv; conditions: in vivo
In short: (§1)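 Male ICR mice (2 mg/kg), male SD rats (1 mg/kg) or male Beagle dogs (1 mg/kg) given a single intravenous dose in 10% PEG400 + 90% PBS adjusted to pH 8.0 with NaOH.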

[7] = Half life in Beagle dog at 1 mg/kg, iv measured upto 24 hrs by LC-MS/MS analysis; assay type: ADME, organism-based, Canis lupus familiaris; conditions: in vivo
In short: as §1

[8] = Metabolic stability in monkey liver microsomes assessed as half life at 1 uM measured upto 45 mins in presence of NADPH by LC-MS/MS analysis; assay type: ADME, Macaca mulatta, Microsome; conditions: rhesus monkey, 0.75 h
In short: (§2)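 Pooled liver microsomes from each species: 1 μM compound with 0.5 mg/mL microsomes and 1.7 mM NADPH in 0.1 M K-phosphate, pH 7.4, 5 mM MgCl2, 37 °C. Sampled at 0, 5, 10, 15, 30 and 45 min with cold ACN quench. No-NADPH incubation as negative control; ketanserin as positive control. LC-MS/MS; half-life from ln(remaining) versus time.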

[9] = Cmax in Beagle dog at 3 mg/kg, po measured up to 24 hrs by LC-MS/MS analysis; assay type: ADME, organism-based, Canis lupus familiaris; design: time < 24 hrs, dose 3 mg/kg, route po; conditions: in vivo
In short: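 Male Beagle dogs dosed orally at 3 mg/kg in 90% PEG400 + 10% Cremophor.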

VCaP [10] = test: Antitumor activity against human VCaP cells xenografted in CB17 SCID mouse assessed as tumor growth inhibition at 7.5 mg/kg, po administered for 21 days; assay type: functional; conditions: 504 h, time 21 day, read-out: TGI
In short: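 SCID mice bearing VCaP xenografts dosed by oral gavage once daily for 21 days at 3.75, 7.5, 12.5 or 25 mg/kg. Tumour growth inhibition calculated against vehicle-treated mice at the end of treatment; body weight monitored.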

VCaP [11] = test: Induction of androgen receptor degradation in human VCaP cells at 100 nM pretreated with ARi-12 for 2 hrs followed by compound addition and 3 hrs by Western blot analysis; assay type: functional, cell-based; conditions: time 5.0 hrs
In short: (§3)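 LNCaP or VCaP cells pretreated 2 h with DMSO, ARi-12 (10 μM), thalidomide (10 μM), MG-132 (3 μM) or MLN4924 (0.5 μM), then given degrader at 100 nM for 3 h. AR measured by Western blot with GAPDH as loading control.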

[12] = Metabolic stability in mouse liver microsomes assessed as half life at 1 uM measured upto 45 mins in presence of NADPH by LC-MS/MS analysis; assay type: ADME, Microsome; conditions: 0.75 h
In short: as §2

LNCaP [13] = test: Downregulation of KLK3 gene expression in human LNCaP cells incubated for 24 hrs by qRT-PCR analysis; assay type: functional, cell-based; conditions: dose 0.03-30 nM
In short: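 LNCaP cells (RPMI 1640) or VCaP cells (DMEM Glutamax), both with 10% FBS, treated for 24 h. KLK3 mRNA measured by qRT-PCR and calculated by the comparative CT method against GAPDH and vehicle.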

[14] = Drug concentration in ICR mouse plasma at 10 mg/kg, po measured after 24 hrs; assay type: ADME, organism-based
In short: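 Mice given a single 10 mg/kg dose by oral gavage, 3 mice per time point. Plasma drug levels measured at 1, 3, 6 and 24 h; mean ± SD reported.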

LNCaP [15] = test: Growth inhibition in human LNCaP cells incubated for 4 days by WST-8 assay; assay type: functional, cell-based; conditions: 96 h
LNCaP [16] = test: Induction of androgen receptor degradation in human LNCaP cells at 100 nM pretreated with MLN4924 for 2 hrs followed by compound addition and 3 hrs by Western blot analysis; assay type: functional, cell-based; conditions: time 5.0 hrs
In short: as §3

[17] = Volume of distribution at steady state in Sprague-Dawley rat at 1 mg/kg, iv measured upto 24 hrs by LC-MS/MS analysis; assay type: ADME, organism-based; conditions: in vivo
[18] = Oral bioavailability in Beagle dog at 3 mg/kg measured up to 24 hrs by LC-MS/MS analysis; assay type: ADME, organism-based, Canis lupus familiaris; conditions: in vivo
In short: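 Male Beagle dogs. IV 1 mg/kg in 10% PEG400 + 90% PBS (pH 8.0); PO 3 mg/kg in 90% PEG400 + 10% Cremophor. Plasma PK to 24 h; F from IV and PO exposure.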

Compound: C[C@H]1CC2(CCN(c3ccc(C(=O)N4CCN(C5CN(c6ccc7c(c6)C(=O)N(C6CCC(=O)NC6=O)C7=O)C5)CC4)cc3)CC2)CN1c1ccc(C#N)c(Cl)c1 (some centres undefined)
- Activity [1]: 73%
- Activity [2]: > 95%
- concentration at 24 h [3]: 183 ng/mL
- clearance [4]: 10.2 mL/min/kg
- Activity (Mus musculus): Active
- Activity [5]: 51%
- AUCt [6]: 3240 ng·h/mL
- t1/2 [7]: 8.9 h
- t1/2 [8]: > 1 h
- Cmax [9]: 294 ng/mL
- inhibition in vivo at 7.5 mg/kg (VCaP [10]): 71%
- Activity (VCaP [11]): inactive
- t1/2 [12]: > 1 h
- Activity (LNCaP [13]): Dose-Dependent Effect
- concentration at 24 h [14]: 77 ng/mL
- IC50 (LNCaP [15]): 13 nM
- Activity (LNCaP [16]): inactive
- Vdss [17]: 1.3 L/kg
- F [18]: 46%
